In publication PMC4245164 (ACS Chemical Biology, 2014):

How the values were obtained:
Pmp22 [1] = experiment: S16 GLuc and secNLuc Pmp22 reporter qHTS follow-up assays; assay type: cell-based, rat; details: for potency on Pmp22 expression: data not shown; for effect on reporter activity: GLuc and secNLuc reporters
Pmp22 [2] = experiment: S16 secNLuc reporter cell assay; assay type: cell-based, rat
CMT1A patients = details: human clinical trials; cited from earlier work
Pmp22 [3] = experiment: Quantitative RT-PCR of endogenous Pmp22 in S16 cells; assay type: cell-based, rat; details: qRT-PCR, 1 or 10 nM, 24 h
Method in brief: (§1)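 S16 rat Schwann cells were plated at 2×10^5 cells/well in 6-well plates. They were treated for 24 h with test compound at 1 nM or 10 nM, or with DMSO (0.6%) only. RNA was purified and reverse-transcribed to cDNA. qPCR used SYBR green reactions or Taqman-based custom microfluidic arrays. Data were normalized to ActB and expressed relative to the untreated sample, set to 1 for each gene.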

[4] = tested on: major myelin genes and their regulators; experiment: Quantitative RT-PCR of co-regulated myelin genes and regulators in S16 cells; assay type: cell-based, rat; details: qRT-PCR, 1 or 10 nM, 24 h
Method in brief: as §1

PMP22 regulatory element = experiment: S16 intronic enhancer FLuc reporter assay; assay type: cell-based, rat; details: retest after completion of the study
Method in brief: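 S16 cells carrying a randomly integrated firefly luciferase reporter driven by the Pmp22 intronic enhancer were retested with test compound after the main study. Data are shown with standard deviation of two replicates.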

COc1ccc2c(c1)c(C1=C(c3c[nH]c4ccccc34)C(=O)NC1=O)cn2CCCN(C)C [Go 6983]
potency on Pmp22 expression (Pmp22 [1]): lack of potency

CCCCCCCCCCCCCC(=O)O[C@@H]1[C@@H](C)[C@@]2(O)[C@@H](C=C(CO)C[C@]3(O)C(=O)C(C)=C[C@@H]23)[C@@H]2C(C)(C)[C@]12OC(C)=O [PMA, Phorbol 12-myristate 13-acetate]
effect on Pmp22 reporter expression (Pmp22 [2]; nanomolar levels, 24 h, secNLuc S16 cell line): repression

O=C1O[C@H]([C@@H](O)CO)C(O)=C1O [ascorbic acid]
effect in CMT1A patients (CMT1A patients): have not shown a significant effect

CCC/C=C/C=C/C(=O)O[C@H]1/C(=C/C(=O)OC)C[C@H]2C[C@H]([C@@H](C)O)OC(=O)C[C@H](O)C[C@@H]3C[C@H](OC(C)=O)C(C)(C)[C@](O)(C[C@@H]4C/C(=C/C(=O)OC)C[C@H](/C=C/C(C)(C)[C@]1(O)O2)O4)O3 [bryostatin, Bryostatin 1]
efficacy relative to the control, bortezomib (Pmp22 [2]; S16 NLuc assay, full titration response profile): partial efficacy
Pmp22 expression relative to untreated S16 cells (Pmp22 [3]): ≤ 50%
Myelin-associated glycoprotein expression [4]: decline to a greater degree than Pmp22
Periaxin expression [4]: decline to a greater degree than Pmp22
expression of most of the other tested genes [4]: not affected
effect in the intronic FLuc assay (PMP22 regulatory element): no inhibitory effect

Cn1cc(C2=C(c3cn(C4CCN(Cc5ccccn5)CC4)c4ccccc34)C(=O)NC2=O)c2ccccc21 [enzastaurin]
potency on Pmp22 expression (Pmp22 [1]): lack of potency

CC(=O)[C@@]1(O)CC[C@H]2[C@@H]3CCC4=CC(=O)CC[C@]4(C)C3(F)[C@@H](O)C[C@@]21C (stereo partly drawn) [flugestone]
effect on reporter activity (Pmp22 [1]): increasing reporter activity

CC#C[C@]1(O)CC[C@H]2[C@@H]3CCC4=CC(=O)CCC4=C3[C@@H](c3ccc(N(C)C)cc3)C[C@@]21C [mifepristone]
effect on reporter activity (Pmp22 [1]): marginal effect
